Data set [1] is described as follows: melting temperature; fluorescence melt of hairpins on a sequencing array, two-state fit, raised by 9.35 °C to match UV melts. Conditions: sodium 0.088 M. Summed up: (§1)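 Cy3 fluorescence of library hairpins on a sequenced MiSeq flow cell, with annealed Cy3 and quencher oligos, was imaged in 50 mM Na-HEPES pH 8.0, 25 mM NaCl in 2.5 °C steps up to 60 °C. Signals were normalised to pre-quench Cy3 and to control variants. Melting temperature and folding enthalpy came from bootstrapped two-state fits, inverse-variance combined over four replicates. Fitted temperatures were raised by 9.35 °C to match UV melts.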

A short description of data set [2]: folding enthalpy; higher = less favourable; fluorescence melt of hairpins on a sequencing array, two-state fit. Particulars: sodium 0.088 M. The method, boiled down:
as §1

As to GCGAGGCGAAAGCTTAGC ((.(.((....)).).)), the Tm in data set [1] amounted to 56.9 °C. The folding enthalpy in data set [2] was -16.7 kcal/mol.
With GCCGGGCGAAAGCTAGGC (((..((....))..))), the Tm in data set [1] came to 66.6 °C. The folding enthalpy in data set [2] is -34.4 kcal/mol.
Take GTATACGCGAAAGCGTAC (((..(((....)))))): the Tm in data set [1] came to 37.9 °C. In data set [2], the folding enthalpy was -7.12 kcal/mol.
In the same order, the values of GATCTCCCGAAAGGGATC (((..(((....)))))) are 29.6 °C and -9.21 kcal/mol.
On the same counts, the results for GGGTACGAAAGTACTCCC ((((((....)))..))) are 45.6 °C and -13.4 kcal/mol.
Turning to GACTTTGGAAACAAAGCC (.(((((....))))).), in data set [1], the Tm stood at 39 °C. In addition, the folding enthalpy in data set [2] was -22.4 kcal/mol.
In the case of GCCAAGCGAAAGCTGGC (((.(((....)))))), in data set [1], the Tm came out at 68.5 °C. Further, the folding enthalpy in data set [2] is -28.3 kcal/mol.
For GCCCCCTCGAAAGAGGGC (((..(((....)))))), in data set [1], the Tm amounted to 37.6 °C. Further, in data set [2], the folding enthalpy was -6 kcal/mol.
Consider GTAAGACGAAAGTCATAC (((.(((....))).))), for which, in data set [1], the Tm was 39.1 °C. In data set [2], the folding enthalpy was -20.6 kcal/mol.
Take CGTCTACGGAAACGTACG (((..(((....)))))): the Tm in data set [1] was 31.5 °C. Besides, in data set [2], the folding enthalpy is -11.6 kcal/mol.
On the same counts, the results for GGCTTACGAAAGTATGCC (((.(((....))).))) are 56.8 °C and -45.2 kcal/mol.
On the same counts, the results for GATCCGCCCCCGGATC ((((((....)))))) are 56.5 °C and -40.6 kcal/mol.
On the same counts, the results for GATACCGAAAGGTATATC ((((((....)))..))) are 45.2 °C and -16.3 kcal/mol.
As to GTGCGCGGAAACGCGTGC (..((((....))))..), the Tm in data set [1] worked out at 57 °C. Besides, the folding enthalpy in data set [2] is -16.7 kcal/mol.
Turning to GCATCACGAAAGTGGTGC (((.(((....))).))), the Tm in data set [1] came to 64.3 °C. In addition, the folding enthalpy in data set [2] was -37.8 kcal/mol.
Turning to CGCATTCGGAAACGAGCG (((..(((....)))))), the Tm in data set [1] amounted to 36.9 °C. Also, the folding enthalpy in data set [2] is -25.9 kcal/mol.
With GAGGTGGGAAACCACTTC ((.((((....)))).)), in data set [1], the Tm was determined as 46 °C. The folding enthalpy in data set [2] was -21.4 kcal/mol.
In the case of GCATTGCGAAAGCATTGC (((.(((....))).))), the Tm in data set [1] was found to be 55.4 °C. The folding enthalpy in data set [2] is -52.2 kcal/mol.
In the same order, the values of GCCTTTCGAAAGAAGGC (((.(((....)))))) are 50.4 °C and -29.1 kcal/mol.
In the same order, the values of ACACTGAAAAGTGT (((((....))))) are 47.4 °C and -23.4 kcal/mol.
GAGAGTGGAAACGCTCTC (((((.(....).))))): the Tm in data set [1] amounted to 51.7 °C. In data set [2], the folding enthalpy is -36.8 kcal/mol.
On to GCTTGGGGAAACCCGAGC (((.(((....))).))), for which, in data set [1], the Tm was 56.7 °C. The folding enthalpy in data set [2] was -41.7 kcal/mol.
On the same counts, the results for GCAGGTGGAAACACCCGC ((.((((....)))).)) are 50 °C and -23.4 kcal/mol.
Consider GATCCGATATCGGATC ((((((....)))))), for which the Tm in data set [1] is 59.2 °C. In addition, the folding enthalpy in data set [2] is -39.9 kcal/mol.
On the same counts, the results for CGGGCCCGGAAACGGCCG (((..(((....)))))) are 50.3 °C and -13.3 kcal/mol.
On the same counts, the results for GGGTGAGGAAACTTGCCC (((..((....))..))) are 43.5 °C and -22.9 kcal/mol.
Consider GGAGAAGGAAACTCCTCC ((((.((....)).)))), for which the Tm in data set [1] came to 36 °C. Moreover, the folding enthalpy in data set [2] was -22.6 kcal/mol.
For GATTTGCGAAAGCAGATC (((.(((....))).))), in data set [1], the Tm came to 50 °C. Besides, in data set [2], the folding enthalpy is -32 kcal/mol.
In the same order, the values of GGGGACGAAAGTCGCCCC ((((((....)))..))) are 65.4 °C and -11 kcal/mol.
In the case of GCCCAGGGAAACCCGGGC ((((.((....)).)))), in data set [1], the Tm worked out at 57.8 °C. Moreover, in data set [2], the folding enthalpy is -37.4 kcal/mol.
On the same counts, the results for GATCGGATAGCCGATC ((((((....)))))) are 55.4 °C and -29.6 kcal/mol.
On the same counts, the results for GCCGTAGCGAAAGCTGGC (((..(((....)))))) are 55.6 °C and -31.5 kcal/mol.
For GACGGACGAAAGTCGTC (((.(((....)))))), in data set [1], the Tm came out at 55.6 °C. In data set [2], the folding enthalpy is -27.3 kcal/mol.
Consider GATCGGCTGCCCGATC ((((((....)))))), for which, in data set [1], the Tm came out at 56.2 °C. Besides, the folding enthalpy in data set [2] was -31.2 kcal/mol.
In the same order, the values of GTCCAGGAAACTGGAC ((((((....)))))) are 62.4 °C and -34 kcal/mol.
On to GCCAGGCGAAAGCCGTGC ((..(((....)))..)), for which, in data set [1], the Tm was determined as 50 °C. Moreover, the folding enthalpy in data set [2] was -13.6 kcal/mol.
On the same counts, the results for GACCCCGGAAACAGGGTC (((((.(....).))))) are 48.8 °C and -29.5 kcal/mol.
On the same counts, the results for GAGCTACGAAAGTATCTC (((.(((....))).))) are 36.9 °C and -25.1 kcal/mol.
In the same order, the values of GGTATACGAAAGTAAACC (((.(((....))).))) are 43.6 °C and -28.4 kcal/mol.
In the case of CGTCACGGAAACGTACG (((.(((....)))))), the Tm in data set [1] was 40 °C. Moreover, the folding enthalpy in data set [2] is -22.8 kcal/mol.
Take GTGGTGGGAAACTACCAC (((((.(....).))))): the Tm in data set [1] was 52.6 °C. In data set [2], the folding enthalpy was -43.4 kcal/mol.
In the same order, the values of GATCTCTTCCGAGATC ((((((....)))))) are 52.3 °C and -37 kcal/mol.
On the same counts, the results for GCTCGGCGAAAGCTTAGC (((..((....))..))) are 40.9 °C and -15.3 kcal/mol.
In the same order, the values of GGGATTGGAAACAACCCC (((.(((....))).))) are 42.4 °C and -28 kcal/mol.
GCTTGGCGAAAGCTATGC ((.(.((....)).).)): in data set [1], the Tm amounted to 47.9 °C. Also, in data set [2], the folding enthalpy is -15.6 kcal/mol.
In the same order, the values of GGTAGCGGAAACGTTACC ((((.((....)).)))) are 50.4 °C and -32.4 kcal/mol.
In the same order, the values of GGGGGATCGAAAGATCCC (((..(((....)))))) are 59.9 °C and -8.42 kcal/mol.
As to GATCTCGCACGAGATC ((((((....)))))), the Tm in data set [1] is 61 °C. In addition, the folding enthalpy in data set [2] was -44.6 kcal/mol.
In the same order, the values of GAGCTGGGAAACTAGCTC (((((.(....).))))) are 52.5 °C and -38.7 kcal/mol.
In the same order, the values of GATCTAGCATAGATC ((((((...)))))) are 50.8 °C and -36.5 kcal/mol.
On to GAAAGCGGAAACGCTCTC ((.((((....)))).)), for which, in data set [1], the Tm came out at 35 °C. Further, the folding enthalpy in data set [2] was -12.3 kcal/mol.
In the same order, the values of GAAGACGGAAACGCCTTC ((((.((....)).)))) are 45.6 °C and -26.5 kcal/mol.
In the same order, the values of GATCTACTAGTAGATC ((((((....)))))) are 51.7 °C and -46.8 kcal/mol.
For CGCGGACAGCTCCGCG ((((((....)))))), in data set [1], the Tm turned out to be 68.2 °C. Also, the folding enthalpy in data set [2] was -30.1 kcal/mol.
Turning to GGGTGCGCGAAAGCGCCC (((..(((....)))))), the Tm in data set [1] is 55.5 °C. For the same sequence, the folding enthalpy in data set [2] is -10.8 kcal/mol.
For the sequence GCCTCCGAAAGGACGGGC ((((((....)))..))), the Tm in data set [1] worked out at 48.6 °C. In addition, the folding enthalpy in data set [2] was -24.5 kcal/mol.
In the same order, the values of GATCGGGTCGCCGATC ((((((....)))))) are 65.3 °C and -7.84 kcal/mol.
On the same counts, the results for GGTCGAGGAAACTCAACC (((.(((....))).))) are 37 °C and -29.5 kcal/mol.
On the same counts, the results for GATCCACAATTGGATC ((((((....)))))) are 47.5 °C and -32.4 kcal/mol.
Consider GTACCCGAAAGGGAATAC ((((((....)))..))), for which the Tm in data set [1] amounted to 29.7 °C. The folding enthalpy in data set [2] is -12.4 kcal/mol.
In the case of GATCGTGACCACGATC ((((((....)))))), in data set [1], the Tm turned out to be 61.3 °C. Besides, the folding enthalpy in data set [2] is -38.7 kcal/mol.
Take GCCTTCGAAAGAAGGGC ((((((....))).))): the Tm in data set [1] was determined as 63.1 °C. For the same sequence, the folding enthalpy in data set [2] is -15 kcal/mol.
On to GCTCCGCGAAAGCGGCGC ((.((((....)))).)), for which the Tm in data set [1] stood at 65.1 °C. Also, the folding enthalpy in data set [2] is -18.6 kcal/mol.
As to GAATTGCGAAAGCATTTC (((.(((....))).))), the Tm in data set [1] came to 44.8 °C. Besides, the folding enthalpy in data set [2] was -21.7 kcal/mol.
On the same counts, the results for GCTGGCGGAAACACCAGC (((((.(....).))))) are 53.5 °C and -40.8 kcal/mol.
In the case of GCCATAGGAAACCATGGC (((((.(....).))))), the Tm in data set [1] amounted to 47.7 °C. The folding enthalpy in data set [2] is -34.2 kcal/mol.
On the same counts, the results for GATCCTTGGTAGGATC ((((((....)))))) are 51.1 °C and -31.6 kcal/mol.
With TCCTTGAAAAAGGA (((((....))))), the Tm in data set [1] is 35.1 °C. Besides, the folding enthalpy in data set [2] is -11.1 kcal/mol.
GCCCTGCCGAAAGGCGGC (((..(((....)))))): the Tm in data set [1] amounted to 54.9 °C. In addition, in data set [2], the folding enthalpy was -9.83 kcal/mol.
On the same counts, the results for GATCATTAAAATGATC ((((((....)))))) are 45.2 °C and -29.5 kcal/mol.
Consider GCTTCGCGAAAGCTACGC ((.(.((....)).).)), for which, in data set [1], the Tm was determined as 42.9 °C. The folding enthalpy in data set [2] was -12.6 kcal/mol.
With GCAGGGGGAAACCCCCAC (..((((....))))..), the Tm in data set [1] came out at 33.1 °C. Also, the folding enthalpy in data set [2] is -9.57 kcal/mol.
On the same counts, the results for GTGAGCGAAAGCTAGCAC ((((((....)))..))) are 40.4 °C and -11.4 kcal/mol.
On the same counts, the results for GTTTCACGAAAGTGCAAC (((.(((....))).))) are 41.1 °C and -26.9 kcal/mol.

The values above are taken from the array DNA melting data of Ke et al. (doi:10.1101/2024.01.08.574731).
